In ChEMBL document CHEMBL5321206, “New amidine-benzenesulfonamides as iNOS inhibitors for the therapy of the triple negative breast cancer” (Eur J Med Chem, 2023):
Calls of active or inactive are those of the source. No cut-off for these calls is given here.

Key:
[1] = target: T1, Nitric oxide synthase 3 (Bos taurus) (UniProt P29473); experiment: Inhibition of full length N-terminal his-tagged bovine eNOS (2 to 1205 residues) expressed in Escherichia coli at 10 uM preincubated for 15 mins followed by NADPH addition and measured after 30 mins by HPLC analysis relative to control; details: time 45.0 min
T1 sequence (whole entry): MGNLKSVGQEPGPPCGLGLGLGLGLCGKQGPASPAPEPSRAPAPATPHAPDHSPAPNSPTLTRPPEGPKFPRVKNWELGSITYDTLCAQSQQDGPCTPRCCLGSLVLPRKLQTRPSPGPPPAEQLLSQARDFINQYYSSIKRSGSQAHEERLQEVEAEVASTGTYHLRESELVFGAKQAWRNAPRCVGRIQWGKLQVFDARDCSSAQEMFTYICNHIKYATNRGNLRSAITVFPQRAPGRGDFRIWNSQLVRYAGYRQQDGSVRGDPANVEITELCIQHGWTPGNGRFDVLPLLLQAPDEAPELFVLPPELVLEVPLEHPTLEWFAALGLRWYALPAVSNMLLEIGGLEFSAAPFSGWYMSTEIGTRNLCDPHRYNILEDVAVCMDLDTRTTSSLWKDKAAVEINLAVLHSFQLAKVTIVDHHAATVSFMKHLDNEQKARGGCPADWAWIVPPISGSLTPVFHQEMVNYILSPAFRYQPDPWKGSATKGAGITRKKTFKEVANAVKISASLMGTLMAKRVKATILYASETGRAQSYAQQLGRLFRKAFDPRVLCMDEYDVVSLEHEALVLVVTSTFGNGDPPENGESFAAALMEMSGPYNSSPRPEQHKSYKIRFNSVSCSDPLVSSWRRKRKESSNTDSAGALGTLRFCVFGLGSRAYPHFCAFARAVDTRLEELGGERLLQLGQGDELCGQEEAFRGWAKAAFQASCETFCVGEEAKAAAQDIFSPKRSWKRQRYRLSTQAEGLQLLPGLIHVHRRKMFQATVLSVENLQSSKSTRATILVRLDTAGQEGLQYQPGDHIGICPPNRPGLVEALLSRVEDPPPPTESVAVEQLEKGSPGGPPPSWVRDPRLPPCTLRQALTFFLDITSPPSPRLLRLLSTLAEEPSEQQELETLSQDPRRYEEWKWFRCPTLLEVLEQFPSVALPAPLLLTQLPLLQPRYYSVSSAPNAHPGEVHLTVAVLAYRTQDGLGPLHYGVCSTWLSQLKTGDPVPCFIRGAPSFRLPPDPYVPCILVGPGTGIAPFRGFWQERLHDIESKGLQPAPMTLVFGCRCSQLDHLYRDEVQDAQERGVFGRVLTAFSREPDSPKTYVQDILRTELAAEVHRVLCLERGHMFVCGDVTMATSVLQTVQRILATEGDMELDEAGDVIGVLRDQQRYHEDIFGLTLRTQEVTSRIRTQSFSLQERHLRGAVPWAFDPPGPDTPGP
Procedure, shortened: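 Recombinant bovine eNOS in HEPES buffer with 2 mM CaCl2 plus the same cofactor mix as the iNOS assay (DTT, BSA, FMN, FAD, BH4, calmodulin, 10 μM L-Arg). Compound pre-incubated 15 min at 37 °C. NADPH-started reaction run 30 min at 37 °C, quenched with cold CH3CN. Read by OPA/NAC fluorescence HPLC. […] IC50 from seven concentrations in triplicate.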

[2] = target: T2, Nitric oxide synthase, inducible (Homo sapiens, UniProt P35228); experiment: Inhibition of N-terminal his6-tagged recombinant human iNOS expressed in Escherichia coli at 1 uM preincubated for 15 mins followed by NADPH addition and measured after 30 mins by HPLC analysis relative to control; details: time 45.0 min
Procedure, shortened: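 Recombinant human iNOS in 100 mM HEPES pH 7.4 with 0.1 mM CaCl2, 1 mM DTT, 0.5 mg/mL BSA, 10 μM FMN, 10 μM FAD, 30 μM BH4, 10 μg/mL calmodulin and 10 μM L-Arg. Compound pre-incubated 15 min at 37 °C. NADPH added to start the reaction, run 30 min at 37 °C, stopped with cold CH3CN. Product measured by OPA/NAC derivatization and fluorescence HPLC (ex 335/em 439 nm). […] IC50 from seven concentrations in triplicate, mean ± SD.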

[3] = tested on: MDA-MB-231; experiment: Antiproliferative activity against human MDA-MB-231 cells assessed as reduction in cell viability measured after 5 days by PrestoBlue reagent based assay; format: functional; details: MDA-MB-231, 120 h
Procedure, shortened: (§1)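 MDA-MB-231 cells grown in DMEM with 10% FBS and 2 mM L-glutamine. Seeded 2000 cells/well, grown 24 h, then treated 5 days over 0.001–100 μM in triplicate wells. Read with PrestoBlue (10% v/v, 120 min), fluorescence ex 540/em 590 nm. Normalized to 0.1% DMSO controls. EC50 from sigmoidal variable-slope fit, mean ± SD, n = 3 independent experiments.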

[4] = target: T3, Nitric oxide synthase 3 (Bos taurus, UniProt P29473); experiment: Inhibition of full length N-terminal his-tagged bovine eNOS (2 to 1205 residues) expressed in Escherichia coli preincubated for 15 mins followed by NADPH addition and measured after 30 mins by HPLC analysis
T3 sequence (P29473 whole entry): T1 sequence (whole entry)
Procedure, shortened: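 Recombinant bovine eNOS in HEPES buffer with 2 mM CaCl2 plus the same cofactor mix as the iNOS assay (DTT, BSA, FMN, FAD, BH4, calmodulin, 10 μM L-Arg). NADPH-started reaction run 30 min at 37 °C, quenched with cold CH3CN. Read by OPA/NAC fluorescence HPLC. IC50 from seven concentrations in triplicate.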

[5] = tested on: MDA-MB-231; experiment: Antiproliferative activity against human MDA-MB-231 cells assessed as reduction in cell viability upto 100 uM measured after 5 days by PrestoBlue reagent based assay; format: functional; details: time 5.0 day; procedure, shortened: as §1
[6] = target: T2, Nitric oxide synthase, inducible; experiment: Inhibition of N-terminal his6-tagged recombinant human iNOS expressed in Escherichia coli preincubated for 15 mins followed by NADPH addition and measured after 30 mins by HPLC analysis
Procedure, shortened: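 Recombinant human iNOS in 100 mM HEPES pH 7.4 with 0.1 mM CaCl2, 1 mM DTT, 0.5 mg/mL BSA, 10 μM FMN, 10 μM FAD, 30 μM BH4, 10 μg/mL calmodulin and 10 μM L-Arg. NADPH added to start the reaction, run 30 min at 37 °C, stopped with cold CH3CN. IC50 from seven concentrations in triplicate, mean ± SD.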

[7] = tested on: MCF-12A; experiment: Antiproliferative activity against human MCF-12A cells assessed as reduction in cell viability measured after 5 days by PrestoBlue reagent based assay; format: functional; details: 120 h
Procedure, shortened: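 MCF-12A cells (DMEM/F12 1:1, 5% equine serum, EGF, hydrocortisone, cholera toxin, insulin) seeded 2000 cells/well, grown 24 h, then exposed 5 days to 0.001–100 μM in triplicate. Read with PrestoBlue (10% v/v, 120 min), ex 540/em 590 nm. Normalized to 0.1% DMSO controls. EC50 from sigmoidal variable-slope fit, mean ± SD of 3 independent experiments.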

[8] = tested on: MCF-12A; experiment: Antiproliferative activity against human MCF-12A cells assessed as reduction in cell viability at 50 uM measured after 5 days by PrestoBlue reagent based assay relative to control; format: functional; details: time 5 day
Procedure, shortened: (§2)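 MCF-12A cells grown in DMEM/F12 (1:1) with 5% equine serum, EGF, hydrocortisone, cholera toxin and insulin, at 37 °C and 5% CO2. Seeded 2000 cells/well in triplicate and grown 24 h, then treated 5 days. Read with PrestoBlue (10% v/v, 120 min), fluorescence ex 540/em 590 nm. Viability normalized to 0.1% DMSO-treated cells (100%).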

[9] = Metabolic stability in rat liver microsome assessed as half life pretreated for 5 mins followed by NADPH and measured after 60 mins by HPLC analysis; format: ADME; details: liver microsomes, time 65 min
Procedure, shortened: (§3)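 Compound from 2 mM DMSO stock diluted in PBS with Sprague–Dawley rat liver microsomes and warmed 5 min at 37 °C. NADPH (10 mM stock) added, incubated 60 min at 37 °C, quenched with cold CH3CN and centrifuged. At least three repeats, verapamil as positive control. CLint scaled using 45 mg microsomal protein/g liver and 40 g liver/kg body weight.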

[10] = tested on: MCF-12A; experiment: Antiproliferative activity against human MCF-12A cells assessed as reduction in cell viability at 25 uM measured after 5 days by PrestoBlue reagent based assay relative to control; format: functional; details: time 5.0 day; procedure, shortened: as §2
[11] = tested on: MDA-MB-231; experiment: Inhibition of cell migration in human MDA-MB-231 cells assessed as reduction in wound closure incubated for 24 hrs by microscopic analysis; format: functional; parameters: scale not given: the % may be the effect or the level left
Procedure, shortened: (§4)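 MDA-MB-231 cells seeded 20×10^4 cells/well, incubated 12 h, then serum-starved (1% FBS) for 24 h. Monolayer scratched with a pipette tip, washed with PBS and treated at 25 μM in starvation medium, with 0.1% DMSO as control. Wound imaged at 0 and 24 h (4× objective). Wound area measured to give percent closure.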

[12] = Metabolic stability in rat liver microsome assessed as hepatic clearance pretreated for 5 mins followed by NADPH and measured after 60 mins by HPLC analysis; format: ADME; details: liver microsomes, time 65 min; procedure, shortened: as §3
[13] = tested on: MDA-MB-231 (human); experiment: Potency index, ratio of 1400W EC50 to test compound EC50 for antiproliferative activity against human MDA-MB-231 cells assessed as reduction in cell viability measured after 5 days by PrestoBlue reagent based assay; details: time 5 day
[14] = tested on: MDA-MB-231; experiment: Inhibition of cell migration in human MDA-MB-231 cells assessed as reduction in cell motility incubated for 24 hrs by scratch wound healing assay; format: functional, cell-based; procedure, shortened: as §4
[15] = target: T2, Nitric oxide synthase, inducible; experiment: Inhibition of iNOS (unknown origin)

T2 sequence (P35228 whole entry): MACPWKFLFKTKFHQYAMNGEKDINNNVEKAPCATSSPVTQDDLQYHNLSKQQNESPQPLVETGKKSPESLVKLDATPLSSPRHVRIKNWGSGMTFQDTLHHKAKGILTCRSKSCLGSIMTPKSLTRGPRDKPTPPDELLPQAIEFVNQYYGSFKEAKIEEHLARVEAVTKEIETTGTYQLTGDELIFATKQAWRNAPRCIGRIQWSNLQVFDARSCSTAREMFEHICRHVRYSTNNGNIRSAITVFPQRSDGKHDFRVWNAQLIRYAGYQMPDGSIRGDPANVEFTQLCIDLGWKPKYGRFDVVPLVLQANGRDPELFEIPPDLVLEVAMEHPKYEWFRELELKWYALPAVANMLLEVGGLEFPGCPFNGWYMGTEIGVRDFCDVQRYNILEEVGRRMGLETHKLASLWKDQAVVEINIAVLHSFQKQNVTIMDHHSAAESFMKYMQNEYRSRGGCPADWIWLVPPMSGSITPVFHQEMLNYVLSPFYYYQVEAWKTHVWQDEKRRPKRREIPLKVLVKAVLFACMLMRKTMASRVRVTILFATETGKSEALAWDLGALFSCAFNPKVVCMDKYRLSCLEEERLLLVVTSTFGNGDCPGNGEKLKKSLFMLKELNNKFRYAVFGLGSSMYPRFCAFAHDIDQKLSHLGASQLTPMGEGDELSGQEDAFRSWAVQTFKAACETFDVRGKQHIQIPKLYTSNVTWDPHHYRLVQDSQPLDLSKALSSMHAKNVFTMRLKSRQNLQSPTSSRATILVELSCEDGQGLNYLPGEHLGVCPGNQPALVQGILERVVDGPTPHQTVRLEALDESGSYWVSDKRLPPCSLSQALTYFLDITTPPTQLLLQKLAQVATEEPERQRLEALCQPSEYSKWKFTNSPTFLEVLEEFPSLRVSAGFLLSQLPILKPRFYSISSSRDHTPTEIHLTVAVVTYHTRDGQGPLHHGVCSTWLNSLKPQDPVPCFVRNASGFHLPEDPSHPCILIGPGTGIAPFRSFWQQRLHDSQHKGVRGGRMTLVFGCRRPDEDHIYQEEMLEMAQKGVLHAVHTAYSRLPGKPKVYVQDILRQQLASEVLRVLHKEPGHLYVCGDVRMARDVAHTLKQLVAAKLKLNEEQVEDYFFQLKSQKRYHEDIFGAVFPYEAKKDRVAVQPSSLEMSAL

inhibition [1]	inhibition [2]	SMILES	further results
inactive	83%	Br.Cc1ccc(S(=O)(=O)NCc2cccc(CNC(=N)c3ccccc3)c2)cc1	EC50 [7]: 79 µM; IC50 [4]: > 50 µM; Activity [8]: 91%; half-life [9]: 38 min; EC50 [3]: 24.7 µM; Activity [10]: inactive; Activity [11]: 15%; IC50 [6]: 0.065 µM; CLint scaled [12]: 39.6 mL/min/kg; Ratio EC50 [13]: 4; Activity [14]: Active
28%	59%	Cc1ccc(S(=O)(=O)NCc2cccc(CNC(=N)c3ccc(C(F)(F)F)cc3)c2)cc1	–
19%	65%	N=C(NCc1cccc(CNS(=O)(=O)c2ccc([N+](=O)[O-])cc2)c1)c1ccc(Cl)cc1	–
18%	72%	Cc1ccc(S(=O)(=O)NCc2cccc(CNC(=N)c3ccc(Cl)cc3)c2)cc1	–
26%	72%	N=C(NCc1cccc(CNS(=O)(=O)c2ccc([N+](=O)[O-])cc2)c1)c1ccc(C(F)(F)F)cc1	–
inactive	inactive	CC(=N)NCc1cccc(CNS(=O)(=O)c2ccc(C)cc2)c1	–
35%	71%	N=C(NCc1cccc(CNS(=O)(=O)c2ccc([N+](=O)[O-])cc2)c1)c1ccccc1	–

Continued, compound first:

SMILES	inhibition [1]	inhibition [2]	further results
CC(=N)NCc1ccc(NS(=O)(=O)c2ccc([N+](=O)[O-])cc2)cc1	inactive	inactive	–
CC(=N)NCc1cccc(CN)c1 [1400W]	–	–	EC50 [3]: > 100 µM
N=C(NCc1ccc(NS(=O)(=O)c2ccc([N+](=O)[O-])cc2)cc1)c1ccccc1	inactive	52%	IC50 [4]: > 50 µM; Activity [5]: inactive; EC50 [3]: > 100 µM; IC50 [6]: 0.832 µM
N=C(NCc1ccc(NS(=O)(=O)c2ccc([N+](=O)[O-])cc2)cc1)c1ccc(Cl)cc1	46%	69%	–
N=C(NCc1ccc(NS(=O)(=O)c2ccc([N+](=O)[O-])cc2)cc1)c1ccc(C(F)(F)F)cc1	inactive	inactive	–
COC(=O)[C@@H](N)CCCNC(=N)N[N+](=O)[O-] [L-NAME]	–	–	IC50 [15]: 13.5 µM
